Laboratory results from ChEMBL document CHEMBL1156741, “Development of photoaffinity probes for gamma-secretase equipped with a nitrobenzenesulfonamide-type cleavable linker” (Bioorg Med Chem Lett, 2009).
Calls of active or inactive are those of the source. The calls are words filed in the database; no cut-off is given here.

Tests used:
[1] = Inhibition of gamma-secretase assessed as inhibition of Abeta40 generation at 1 uM
[2] = Inhibition of gamma-secretase assessed as inhibition of Abeta42 generation at 1 uM
[3] = target: T1, Gamma-secretase (Homo sapiens) (UniProt Q96BI3+Q9NZ42+Q8WW43+P49768+Q92542+P49810); experiment: Binding affinity to gamma-secretase in human HeLa cell lysate assessed as presenilin 1 C-terminal fragment photolabeling by Western blotting; assay type: cell-free
In short: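 CHAPSO-solubilized HeLa cell lysate (about 150 µg) was mixed with the probe and photolabeled. PS1 CTF labeling was then detected by western blotting on nitrocellulose with chemiluminescence.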

[4] = target: T1, Gamma-secretase (Homo sapiens); experiment: Binding affinity to gamma-secretase in human HeLa cell lysate assessed as biotinylated presenilin 1 C-terminal fragment by Western blotting in presence of 2-mercaptoethanol; assay type: cell-free
In short: (§1)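 Streptavidin sepharose beads carrying biotinylated proteins captured after photolabeling were treated in carbonate buffer (pH 9.2) with 2% SDS, with or without 3% 2-mercaptoethanol, for 4 h at 20 °C. Proteins were transferred to nitrocellulose and detected by western blotting with chemiluminescence.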

[5] = target: T1, Gamma-secretase (Homo sapiens); experiment: Binding affinity to gamma-secretase in human HeLa cell lysate assessed as biotinylated presenilin 1 C-terminal fragment by Western blotting in absence of 2-mercaptoethanol; assay type: cell-free; in short: as §1

Compound	inhibition [1]	inhibition [2]	Activity [3]	Activity [4]	Activity [5]
C[C@H](NC(=O)Cc1cc(F)cc(F)c1)C(=O)N[C@H](C(=O)OC(C)(C)C)c1ccccc1	77.4%	76.3%	–	–	–
C[C@H](NC(=O)[C@@H](NC(=O)Cc1cc(F)cc(F)c1)c1ccccc1)C(=O)NCc1ccc(C(=O)c2ccc(CNCCCCCC(=O)NCCCCCCCN(C)S(=O)(=O)c3ccc(C(=O)NCCCCCC(=O)CCCC[C@@H]4SC[C@@H]5NC(=O)N[C@@H]54)cc3[N+](=O)[O-])cc2)cc1	78.2%	59.3%	Active	–	–
C[C@H](NC(=O)[C@@H](NC(=O)Cc1cc(F)cc(F)c1)c1ccccc1)C(=O)NCc1ccc(C(=O)c2ccc(CNCC(=O)NCCCCCCCN(C)S(=O)(=O)c3ccc(C(=O)NCCCCCC(=O)CCCC[C@@H]4SC[C@@H]5NC(=O)N[C@@H]54)cc3[N+](=O)[O-])cc2)cc1	81.9%	77%	Active	–	–
C[C@H](NC(=O)[C@@H](NC(=O)Cc1cc(F)cc(F)c1)c1ccccc1)C(=O)NCc1ccc(C(=O)c2ccc(CNCCCCCCCC(=O)NCCCCCCCN(C)S(=O)(=O)c3ccc(C(=O)NCCCCCC(=O)CCCC[C@@H]4SC[C@@H]5NC(=O)N[C@@H]54)cc3[N+](=O)[O-])cc2)cc1	62.3%	89.3%	Active	–	–

Second part, the compound after the results:

inhibition [1]	inhibition [2]	Activity [3]	Activity [4]	Activity [5]	Compound
62.8%	66.2%	Active	Active	inactive	C[C@H](NC(=O)[C@@H](NC(=O)Cc1cc(F)cc(F)c1)c1ccccc1)C(=O)NCc1ccc(C(=O)c2ccc(CNCCCCCCCC(=O)NCCCN(C)S(=O)(=O)c3ccc(C(=O)NCCCCCC(=O)CCCC[C@@H]4SC[C@@H]5NC(=O)N[C@@H]54)cc3[N+](=O)[O-])cc2)cc1
54.9%	60.2%	Active	–	–	C[C@H](NC(=O)[C@@H](NC(=O)Cc1cc(F)cc(F)c1)c1ccccc1)C(=O)NCc1ccc(C(=O)c2ccc(CNCCCCCC(=O)NCCCN(C)S(=O)(=O)c3ccc(C(=O)NCCCCCC(=O)CCCC[C@@H]4SC[C@@H]5NC(=O)N[C@@H]54)cc3[N+](=O)[O-])cc2)cc1
